# Data from ChEMBL document CHEMBL5715947 (Blood Cancer J, 2011).
# Activity calls are given as the source filed them. No cut-off for these calls is given here.
# Experiments:
# [1] = system: Receptor-type tyrosine-protein kinase FLT3 (Homo sapiens), P36888 [UNDEFINED MUTATION]; assay: Inhibition of FLT3-ITD mutant in human MV4-11 cells assessed as reduction in phosphorylated FLT3 protein expression up to 1000 nM incubated for 3 hrs by Western blot analysis; type: cell-based
# MV4-11 [2] = assay: Down regulation of JAK2 protein expression level in human MV4-11 cells harboring FLT3-ITD mutant at 5 nM after 24 hrs by Western blot analysis; type: functional, cell-based
# [3] = system: Receptor-type tyrosine-protein kinase FLT3 (Homo sapiens), P36888 [UNDEFINED MUTATION]; details: MV4-11, dose 5.0 nM, time 24.0 hrs
# MV4-11 [4] = assay: Down regulation of JAK2 protein expression level in human MV4-11 cells harboring FLT3-ITD mutant at 18 nM after 24 hrs by Western blot analysis; type: functional, cell-based
# MV4-11 [5] = assay: Synergistic antiproliferative activity against human MV4-11 cells harboring FLT3-ITD mutant assessed as combination index at ED50 concentration incubated for 48 hrs in presence of JAKi-1 by CellTiter-Glo assay; type: functional
# Summary of the method: (§1)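 Two drugs combined at a constant ratio based on each one's individual IC50. […] Cells seeded 2000–6000/well and treated the same day in triplicate for 48 h. Viability read by CellTiter-Glo. Synergy from dose-response data of the combination. Final DMSO 0.1%.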
# [6] = Selectivity ratio of IC50 for antiproliferative activity against human linifanib-resistant MV4-11 cells harboring FLT3-ITD mutant to IC50 for antiproliferative activity against human MV4-11 cells harboring FLT3-ITD mutant; type: functional
# Summary of the method: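 Linifanib-resistant MV4-11 (MV4-11-R) and parental MV4-11 (MV4-11-P) cells, 2000–6000 cells/well, dosed on the seeding day in triplicate for 48 h, with final DMSO 0.1%. Viability was read by CellTiter-Glo luminescence. IC50 for each line came from dose-response curves, and the ratio is the resistant-line IC50 divided by the parental IC50.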
# MV4-11 [7] = assay: Synergistic antiproliferative activity against human MV4-11 cells harboring FLT3-ITD mutant assessed as combination index at ED90 concentration incubated for 48 hrs in presence of JAKi-1 by CellTiter-Glo assay; type: functional; summary of the method: as §1
# [8] = Toxicity in BALB/c nude mouse xenografted with human MV4-11 cells harboring FLT-3 ITD mutant assessed as change in body weight at 25 to 100 mg/kg, po administered daily for 21 days; type: organism-based; details: in vivo, 504 h, dose 25-100 mg/kg, time 21 day
# Receptor-type tyrosine-protein kinase FLT3 (Homo sapiens), P36888 [UNDEFINED MUTATION], sequence (P36888 whole entry, looked up, change not shown): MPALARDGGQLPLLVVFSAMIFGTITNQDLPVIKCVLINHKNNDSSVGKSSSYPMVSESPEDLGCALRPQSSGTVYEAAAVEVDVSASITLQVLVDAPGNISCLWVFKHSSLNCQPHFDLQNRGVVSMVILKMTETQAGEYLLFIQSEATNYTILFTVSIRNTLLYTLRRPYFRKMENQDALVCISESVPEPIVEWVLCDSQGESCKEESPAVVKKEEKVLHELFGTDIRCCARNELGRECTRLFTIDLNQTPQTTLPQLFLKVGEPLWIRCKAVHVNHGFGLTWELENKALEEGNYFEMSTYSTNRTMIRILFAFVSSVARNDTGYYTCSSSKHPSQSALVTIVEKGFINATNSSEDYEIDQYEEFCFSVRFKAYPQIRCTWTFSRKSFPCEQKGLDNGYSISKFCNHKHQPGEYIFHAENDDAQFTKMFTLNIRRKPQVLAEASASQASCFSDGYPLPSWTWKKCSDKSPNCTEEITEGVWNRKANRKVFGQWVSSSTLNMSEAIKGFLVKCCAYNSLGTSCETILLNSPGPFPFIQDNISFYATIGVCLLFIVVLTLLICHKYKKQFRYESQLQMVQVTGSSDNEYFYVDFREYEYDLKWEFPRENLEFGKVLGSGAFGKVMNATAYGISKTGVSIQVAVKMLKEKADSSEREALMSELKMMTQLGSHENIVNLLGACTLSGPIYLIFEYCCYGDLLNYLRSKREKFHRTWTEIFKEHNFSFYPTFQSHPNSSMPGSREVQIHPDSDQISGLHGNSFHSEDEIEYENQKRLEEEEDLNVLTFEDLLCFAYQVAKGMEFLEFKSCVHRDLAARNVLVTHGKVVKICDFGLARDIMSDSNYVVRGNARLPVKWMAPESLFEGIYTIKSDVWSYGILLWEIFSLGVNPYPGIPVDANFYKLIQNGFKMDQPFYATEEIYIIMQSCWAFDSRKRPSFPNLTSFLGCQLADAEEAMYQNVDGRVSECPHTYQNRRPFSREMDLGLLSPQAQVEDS
smiles,measurement,setting,value
CC(C)(C)c1nc2c3ccc(F)cc3c3c(=O)[nH]ccc3c2[nH]1,inhibition,[1],inactive
CCN(CC)CCNC(=O)c1c(C)[nH]c(/C=C2\C(=O)Nc3ccc(F)cc32)c1C,Activity,MV4-11 [2],inactive
same,inhibition,[3],Active
Cc1cc(Nc2cc(N3CCN(C)CC3)nc(Sc3ccc(NC(=O)C4CC4)cc3)n2)n[nH]1,Activity,MV4-11 [4],inactive
Cc1ccc(F)c(NC(=O)Nc2ccc(-c3cccc4[nH]nc(N)c34)cc2)c1 [LINIFANIB],CI,MV4-11 [5],0.73
same,Activity,MV4-11 [2],inactive
same,Ratio IC50,[6],127
same,CI,MV4-11 [7],0.8
same,inhibition,[3],Active
C1=C/COCc2cc(ccc2OCCN2CCCC2)Nc2nccc(n2)-c2cccc(c2)COC/1 [PACRITINIB],Activity,[8],Non-Toxic
